{"source": "ChEMBL document CHEMBL1126561", "about": "“Synthesis and biological evaluation of N4-substituted imidazo- and v-triazolo[4,5-d]pyridazine nucleosides” (J Med Chem, 1993)", "key": {"B16 [1]": {"test_system": "B16", "test": "Tested in vitro inhibitory activity against murine B16 melanoma cells line", "type": "functional", "conditions": "Mus musculus, read-out: ID50 (the source's name)", "in_short": "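B16 cells maintained in RPMI-1640 with 15% heat-inactivated FBS and antibiotics (doubling time 21 h); 2-3 × 10^3 cells seeded day 0, graded analogue concentrations added day 1, 3 days at 37 °C. MTT 4 h, formazan solubilized in acidic isopropanol, absorbance read; ID50 from curve fit of 12 concentrations, eight determinations each.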"}, "L1210 (1565) [2]": {"test_system": "L1210 (1565)", "test": "Tested in vitro inhibitory activity against murine L 1210 leukemia cells line", "type": "functional", "conditions": "Mus musculus, read-out: ID50 (the source's name)", "in_short": "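L1210 cells in RPMI-1640 with 10% heat-inactivated FBS plus mercaptoethanol (doubling time 12 h); 1 × 10^3 cells seeded day 0, graded analogue concentrations added day 1, cultured 3 days at 37 °C. Growth read by MTT reduction (4 h), formazan in acidic isopropanol; ID50 fitted from 12 concentrations × eight determinations.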"}, "[3]": {"biological_target": "T1, Adenosine deaminase (Bos taurus) (UniProt P56658)", "T1 sequence (whole entry)": "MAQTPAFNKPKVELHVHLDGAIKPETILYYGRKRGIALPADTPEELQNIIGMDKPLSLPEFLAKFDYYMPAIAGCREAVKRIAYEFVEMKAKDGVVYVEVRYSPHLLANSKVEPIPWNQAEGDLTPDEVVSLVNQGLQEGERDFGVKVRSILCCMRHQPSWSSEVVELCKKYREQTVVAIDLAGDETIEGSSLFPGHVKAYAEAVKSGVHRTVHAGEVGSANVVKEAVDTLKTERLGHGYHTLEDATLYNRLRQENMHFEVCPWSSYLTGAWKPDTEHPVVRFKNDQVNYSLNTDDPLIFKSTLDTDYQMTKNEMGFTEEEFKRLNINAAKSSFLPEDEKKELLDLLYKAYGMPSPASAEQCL", "test": "Tested for percentage inhibition against adenosine deaminase at the concentration 100 uM", "in_short": "(§1)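 Calf intestinal mucosa ADA (0.003 unit) in 1 mL of 50 mM potassium phosphate, pH 7.4, at 30 °C. Substrate was 25 μM adenosine, about Km. Analogue tested at 100 μM, reported as percent inhibition.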"}, "B16 [4]": {"test_system": "B16", "test": "Compound was tested in vitro for growth inhibitory activity against B16 melanoma cell line", "type": "functional", "conditions": "Mus musculus, read-out: ID50 (the source's name)", "in_short": "(§2)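 B16 melanoma cells in RPMI-1640 with 15% heat-inactivated FBS and antibiotics, seeded at 2-3 × 10³ cells/well on day 0. Graded analogue (12 concentrations) added day 1, then 3 days at 37 °C. MTT 4 h, formazan dissolved in acidic isopropanol, absorbance read. ID50 from curve fit, eight determinations per concentration.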"}, "Homo sapiens [5]": {"species_on_record": "Homo sapiens", "test": "Compound was tested for the inhibition of adenosine transport into human erythrocytes", "type": "functional", "in_short": "(§3)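 Inhibitor-stop assay of human erythrocytes (10% suspension, v/v) at room temperature. Analogue (up to 10 μM) was preincubated with triplicate cell aliquots for 10 min, then [8-¹⁴C]adenosine was added (final 10 μM). Uptake was stopped after 0.5 s with ice-cold 750 μM dilazep and centrifugation through oil. Cell radioactivity was counted, corrected for extracellular trapping.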"}, "[6]": {"biological_target": "T1, Adenosine deaminase (Bos taurus)", "test": "Tested for inhibition against calf intestinal mucosa adenosine deaminase (ADA)", "type": "tissue-based", "conditions": "concentration not given here", "in_short": "as §1"}, "Homo sapiens [7]": {"species_on_record": "Homo sapiens", "test": "Evaluated for inhibition of adenosine accumulation in human erythrocytes at the concentration of 10 uM of compound", "type": "functional", "in_short": "as §3"}, "L1210 (1565) [8]": {"test_system": "L1210 (1565)", "test": "Compound was tested in vitro for growth inhibitory activity against murine L1210 leukemia cell line", "type": "functional", "conditions": "Mus musculus, read-out: ID50 (the source's name)", "in_short": "as §2, with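 “Murine L1210” for “B16 melanoma”, “10%” for “15%”, “mercaptoethanol,” for “antibiotics,”, “1” for “2-3”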"}, "B16 [9]": {"test_system": "B16", "test": "Compound was tested in vitro for growth inhibitory activity against murine B16 melanoma cell line", "type": "functional", "conditions": "Mus musculus, read-out: ID50 (the source's name)", "in_short": "as §2"}}}
{"smiles": "O=c1[nH]cc(F)c(=O)[nH]1", "note": "[FLUOROURACIL]", "values": [{"measurement": "IC50", "setting": "B16 [1]", "value": "< 0.1", "unit": "mg/L"}, {"measurement": "IC50", "setting": "L1210 (1565) [2]", "value": "< 0.1", "unit": "mg/L"}]}
{"smiles": "Nc1nncc2c1ncn2[C@@H]1O[C@H](CO)[C@@H](O)[C@H]1O", "values": [{"measurement": "inhibition", "setting": "[3]", "value": 15, "unit": "%"}]}
{"smiles": "Nc1ccn([C@@H]2O[C@H](CO)[C@@H](O)[C@@H]2O)c(=O)n1", "note": "[CYTARABINE]", "values": [{"measurement": "IC50", "setting": "B16 [1]", "value": "< 0.1", "unit": "mg/L"}, {"measurement": "IC50", "setting": "L1210 (1565) [2]", "value": "< 0.1", "unit": "mg/L"}]}
{"smiles": "OC[C@H]1OC(n2nnc3c(NCc4ccccc4)nncc32)[C@H](O)[C@@H]1O", "note": "(stereo partly specified)", "values": [{"measurement": "IC50", "setting": "B16 [4]", "value": 35.8, "unit": "mg/L"}, {"measurement": "Inhibition", "setting": "Homo sapiens [5]", "value": 34, "unit": "%"}]}
{"smiles": "Nc1nncc2c1nnn2C1O[C@H](CO)[C@@H](O)[C@H]1O", "note": "(stereo partly specified)", "values": [{"measurement": "inhibition", "setting": "[6]", "value": 7, "unit": "%"}]}
{"smiles": "OC[C@H]1OC(n2cnc3c(NCc4ccccc4)nncc32)[C@H](O)[C@@H]1O", "note": "(stereo partly specified)", "values": [{"measurement": "Inhibition", "setting": "Homo sapiens [7]", "value": 45, "unit": "%"}]}
{"smiles": "CN(Cc1cnc2nc(N)nc(N)c2n1)c1ccc(C(=O)N[C@@H](CCC(=O)O)C(=O)O)cc1", "note": "[METHOTREXATE]", "values": [{"measurement": "IC50", "setting": "L1210 (1565) [8]", "value": "< 0.1", "unit": "mg/L"}, {"measurement": "IC50", "setting": "B16 [9]", "value": "< 0.1", "unit": "mg/L"}]}
